Test results published in ChEMBL document CHEMBL3351994, “Synthesis and biological evaluation of novel millepachine derivatives as a new class of tubulin polymerization inhibitors” (J Med Chem, 2014).

Assays:
HepG2 [1] = assay: Induction of apoptosis in human HepG2 cells assessed as late apoptotic cells at 50 nM after 48 hrs by annexin-V-FITC and propidium iodide staining based flow cytometry (reference value: 1.03%); assay type: functional
Method in brief: (§1)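 HepG2 cells treated with 50, 100 or 200 nM compound or DMSO vehicle for 24 or 48 h at 37 °C. Labeled with annexin-V-FITC and PI and analyzed by flow cytometry. Cells classified as early apoptotic (annexin-V+/PI−), late apoptotic (annexin-V+/PI+) or necrotic (annexin-V−/PI+).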

Rattus norvegicus [2] = assay: Systemic clearance in rat at 9 mg/kg, po; assay type: ADME, organism-based; parameters: dose 9 mg/kg, route oral; conditions: in vivo
HepG2 [3] = assay: Antiproliferative activity against human HepG2 cells assessed as inhibition of cell proliferation after 48 hrs by MTT assay; assay type: functional, cell-based; conditions: hepg2
Method in brief: (§2)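 Cells grown at 37 °C in humidified 5% CO2. K562, C26 and HCT lines in RPMI-1640; other lines in DMEM; both media with 10% FBS, penicillin and streptomycin. 1000 cells/well seeded, incubated overnight, then compound at various doses for 48 h. MTT added for 4 h, formazan dissolved in DMSO, absorbance read at 590 nm. IC50 from dose–response curves, mean ± SEM of at least three independent experiments.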

HepG2 [4] = assay: Induction of apoptosis in human HepG2 cells assessed as necrotic cells at 200 nM after 24 hrs by annexin-V-FITC and propidium iodide staining based flow cytometry (reference value: 2.16%); assay type: functional; method in brief: as §1
HepG2 [5] = assay: Induction of apoptosis in human HepG2 cells assessed as early apoptotic cells at 200 nM after 48 hrs by annexin-V-FITC and propidium iodide staining based flow cytometry (reference value: 3.63%); assay type: functional; method in brief: as §1
A-375 = assay: Antiproliferative activity against human A375 cells assessed as inhibition of cell proliferation after 48 hrs by MTT assay; assay type: functional, cell-based; conditions: A-375, 48 h; method in brief: as §2
HepG2 [6] = assay: Induction of apoptosis in human HepG2 cells assessed as necrotic cells at 50 nM after 48 hrs by annexin-V-FITC and propidium iodide staining based flow cytometry (reference value: 2.16%); assay type: functional
[7] = Antiproliferative activity against adriamycin resistant human MCF7/ADR cells assessed as inhibition of cell proliferation after 48 hrs by MTT assay; assay type: functional, cell-based; conditions: NCI/ADR-RES; method in brief: as §2
HepG2 [8] = assay: Induction of apoptosis in human HepG2 cells assessed as late apoptotic cells at 200 nM after 48 hrs by annexin-V-FITC and propidium iodide staining based flow cytometry (reference value: 1.03%); assay type: functional; method in brief: as §1
NCI-H358 = assay: Antiproliferative activity against human NCI-H358 cells assessed as inhibition of cell proliferation after 48 hrs by MTT assay; assay type: functional, cell-based; conditions: NCI-H358, 48 h; method in brief: as §2
[9] = Antiproliferative activity against human ES2 cells assessed as inhibition of cell proliferation after 48 hrs by MTT assay; assay type: functional, cell-based; conditions: ES-2, 48 h
[10] = Cmax in rat at 9 mg/kg, po; assay type: ADME, organism-based; parameters: dose 9 mg/kg, route oral; conditions: in vivo
Method in brief: (§3)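 Rat pharmacokinetics; oral and intravenous dosing, with group sizes of 5, 5 and 4 rats. Parameters derived: systemic clearance, volume of distribution, area under the plasma concentration–time curve, maximum plasma concentration and percent oral bioavailability.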

HepG2 [11] = assay: Induction of apoptosis in human HepG2 cells assessed as viable cells at 100 nM after 24 hrs by annexin-V-FITC and propidium iodide staining based flow cytometry (reference value: 93.2%); assay type: functional; conditions: HepG2, 24 h, read-out: Activity
Rattus norvegicus [12] = assay: Systemic clearance in rat at 2.25 mg/kg, iv; assay type: ADME, organism-based; parameters: dose 2.25 mg/kg, route intravenous; conditions: in vivo
HepG2 [13] = assay: Induction of cell cycle arrest in human HepG2 cells assessed as accumulation at S phase phase at 200 nM after 24 hrs by propidium iodide staining based flow cytometry (reference value: 30.6%); assay type: functional
HepG2 [14] = assay: Induction of apoptosis in human HepG2 cells assessed as early apoptotic cells at 50 nM after 24 hrs by annexin-V-FITC and propidium iodide staining based flow cytometry (reference value: 3.63%); assay type: functional; method in brief: as §1
HepG2 [15] = assay: Induction of apoptosis in human HepG2 cells assessed as viable cells at 50 nM after 24 hrs by annexin-V-FITC and propidium iodide staining based flow cytometry (reference value: 93.2%); assay type: functional; conditions: HepG2, 24 h, read-out: Activity
U-251 = assay: Antiproliferative activity against human U251 cells assessed as inhibition of cell proliferation after 48 hrs by MTT assay; assay type: functional, cell-based; conditions: U-251, 48 h; method in brief: as §2
A2780 = assay: Resistance index, ratio of IC50 for taxol resistant human […] cells to IC50 for parental human […] cells; assay type: functional
HepG2 [16] = assay: Induction of apoptosis in human HepG2 cells assessed as late apoptotic cells at 100 nM after 48 hrs by annexin-V-FITC and propidium iodide staining based flow cytometry (reference value: 1.03%); assay type: functional; method in brief: as §1
AGS = assay: Antiproliferative activity against human AGS cells assessed as inhibition of cell proliferation after 48 hrs by MTT assay; assay type: functional, cell-based; method in brief: as §2
HepG2 [17] = assay: Induction of cell cycle arrest in human HepG2 cells assessed as accumulation at S phase phase at 100 nM after 24 hrs by propidium iodide staining based flow cytometry (reference value: 30.6%); assay type: functional
[18] = Antiproliferative activity against cisplatin resistant human […] cells assessed as inhibition of cell proliferation after 48 hrs by MTT assay; assay type: functional, cell-based; conditions: A2780cisR; method in brief: as §2
HepG2 [19] = assay: Induction of cell cycle arrest in human HepG2 cells assessed as accumulation at G0/G1 phase at 200 nM after 24 hrs by propidium iodide staining based flow cytometry (reference value: 58.2%); assay type: functional
HepG2 [20] = assay: Induction of apoptosis in human HepG2 cells assessed as late apoptotic cells at 200 nM after 24 hrs by annexin-V-FITC and propidium iodide staining based flow cytometry (reference value: 1.03%); assay type: functional; method in brief: as §1
HepG2 [21] = assay: Induction of apoptosis in human HepG2 cells assessed as viable cells at 200 nM after 24 hrs by annexin-V-FITC and propidium iodide staining based flow cytometry (reference value: 93.2%); assay type: functional; conditions: HepG2, 24 h, read-out: Activity
MCF7 = assay: Antiproliferative activity against human MCF7 cells assessed as inhibition of cell proliferation after 48 hrs by MTT assay; assay type: functional, cell-based; conditions: MCF7, 48 h; method in brief: as §2
[22] = Antiproliferative activity against mouse C26 cells assessed as inhibition of cell proliferation after 48 hrs by MTT assay; assay type: functional, cell-based; conditions: C26, 48 h; method in brief: as §2
[23] = Antiproliferative activity against human HCT116 cells assessed as inhibition of cell proliferation after 48 hrs by MTT assay; assay type: functional, cell-based; conditions: HCT-116, 48 h
Rattus norvegicus [24] = assay: Volume of distribution at steady state in rat at 9 mg/kg, po; assay type: ADME, organism-based; parameters: dose 9 mg/kg, route oral; conditions: in vivo
HepG2 [25] = assay: Induction of cell cycle arrest in human HepG2 cells assessed as accumulation at G0/G1 phase at 50 nM after 24 hrs by propidium iodide staining based flow cytometry (reference value: 58.2%); assay type: functional
HepG2 [26] = assay: Induction of apoptosis in human HepG2 cells assessed as viable cells at 100 nM after 48 hrs by annexin-V-FITC and propidium iodide staining based flow cytometry (reference value: 93.2%); assay type: functional; conditions: HepG2, 48 h, read-out: Activity
[27] = Oral bioavailability in rat at 9 mg/kg; assay type: ADME, organism-based; conditions: in vivo
Rattus norvegicus [28] = assay: AUC in rat at 9 mg/kg, po; assay type: ADME, organism-based, Plasma; parameters: dose 9 mg/kg, route oral; conditions: in vivo; method in brief: as §3
HepG2 [29] = assay: Induction of cell cycle arrest in human HepG2 cells assessed as accumulation at G2/M phase phase at 50 nM after 24 hrs by propidium iodide staining based flow cytometry (reference value: 11.2%); assay type: functional

## COc1ccc(/C=C/C(=O)c2ccc(OC)c3c2OC(C)(C)C=C3)cc1N
HepG2 [1]
  Activity: 17.69%
Rattus norvegicus [2]
  CL: 98.3 mL/min/kg
HepG2 [3]
  IC50: 8 nM
HepG2 [4]
  Activity: 1.95%
HepG2 [5]
  Activity: 20.14%
A-375
  IC50: 22 nM
HepG2 [6]
  Activity: 2.76%
[7]
  IC50: 17 nM
HepG2 [8]
  Activity: 34.72%
NCI-H358
  IC50: 12 nM
[9]
  IC50: 8 nM
[10]
  Cmax: 519 ng/mL
HepG2 [11]
  viability at 0.1 µM: 74.1%
Rattus norvegicus [12]
  CL: 20 mL/min/kg
HepG2 [13]
  Activity: 19.1%
HepG2 [14]
  Activity: 2.21%
HepG2 [15]
  viability at 0.05 µM: 88.8%
U-251
  IC50: 24 nM
A2780
  Ratio IC50: 4.2
HepG2 [16]
  Activity: 29.45%
AGS
  IC50: 10 nM
HepG2 [17]
  Activity: 27.8%
[18]
  IC50: 14 nM
HepG2 [19]
  Activity: 37.6%
HepG2 [20]
  Activity: 23.46%
HepG2 [21]
  viability at 0.2 µM: 63.1%
MCF7
  IC50: 27 nM
[22]
  IC50: 26 nM
[23]
  IC50: 21 nM
Rattus norvegicus [24]
  Vdss: 25 L/kg
HepG2 [25]
  Activity: 56.6%
HepG2 [26]
  viability at 0.1 µM: 48.8%
[27]
  bioavailability: 28%
Rattus norvegicus [28]
  AUC: 2040 ng·h/mL
HepG2 [29]
  Activity: 19.5%
